The text below walks through data of ChEMBL document CHEMBL1148774, “Doxazolidine induction of apoptosis by a topoisomerase II independent mechanism” (J Med Chem, 2007).

Calls of active or inactive are those of the source. The rule behind the calls is not given here.

One assay deals with SHP77. Description: Growth inhibition of human SHP77 cells after 3 hrs by MTT assay. It is filed as functional, cell-based. The conditions noted are these: SHP77, 3 h. In short, it runs like this:
(§1)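 Adherent cells grown in 10% FBS medium (RPMI 1640 or DMEM) were exposed to drug for 3 h. They were then grown until control wells reached ~80% confluence (3–5 days) and quantified by MTT metabolism or crystal violet staining. IC50 was taken from growth inhibition. Each condition was run in hexuplicate, and experiments were done at least twice.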
(In general: Tetrazolium assays rely on reduction of a dye to a coloured formazan, in cell work by metabolically active cells.)

Another assay deals with A-375. In words: Growth inhibition of human A375 cells after 3 hrs by MTT assay. The class given is functional, cell-based. To be noted: A-375, 3 h. The essentials:
as §1

Another assay relates to PC-3. In words: Growth inhibition of human PC3 cells after 3 hrs by MTT assay. It is filed as functional, cell-based. To be noted: PC-3, 3 h. The essentials: as §1
A further assay relates to MDA-MB-435. In words: Growth inhibition of human MDA-MB-435 cells after 3 hrs by MTT assay. It is filed as functional, cell-based. To be noted: MDA-MB-435, 3 h. In short, it runs like this:
as §1

A further assay has as its system MIA PaCa-2. In words: Growth inhibition of human MiaPaCa2 cells after 3 hrs by MTT assay. To be noted: MIA PaCa-2, 3 h. The class given is functional, cell-based. The essentials: as §1
Assay [1] is described as follows: Growth inhibition of human HL60(TB) cells after 48 hrs by crystal violet assay. The class given is functional, HL-60(TB). To be noted: HL-60, 48 h.
The subject of assay [2] is HCT-116. In words: Growth inhibition of human HCT116 cells after 48 hrs by MTT assay. The class given is functional, cell-based. The conditions noted are these: HCT-116, 48 h.
Another assay concerns NCI-H460. In words: Growth inhibition of human NCIH460 cells after 48 hrs by MTT assay. The class given is functional, cell-based. To be noted: NCI-H460, 48 h.
Another assay relates to SF-268. Description: Growth inhibition of human SF268 cells after 48 hrs by MTT assay. To be noted: SF-268, 48 h. It is filed as functional, cell-based.
In the next assay the test system is UACC-257. Description: Growth inhibition of human UACC257 cells after 48 hrs by MTT assay. The class given is functional, cell-based. To be noted: UACC-257, 48 h.
Assay [3] in a line: Growth inhibition of human IGROVI cells after 48 hrs by MTT assay. The class given is functional, cell-based.
The test system of a further assay is RXF 393. In words: Growth inhibition of human RXF393 cells after 48 hrs by MTT assay. The conditions noted are these: RXF 393, 48 h. The class given is functional, cell-based.
The test system of another assay is DU-145. Description: Growth inhibition of human DU145 cells after 48 hrs by MTT assay. The class given is functional, cell-based. The conditions noted are these: DU-145, 48 h.
Assay [4] in a line: Growth inhibition of human MCF7/ADR cells after 48 hrs by crystal violet assay. The class given is functional, cell-based. The conditions noted are these: NCI/ADR-RES.
Assay [5] has as its system HCT-116. In words: Cell cycle arrest in human HCT116 cells by accumulation at G2/M phase at 400 nM for 3 hrs by flow cytometry. It is filed as functional, cell-based. The essentials:
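HCT-116 cells in McCoy's medium with 10% FBS, exposed 3 h at 400 nM or vehicle, then grown on and analysed 24 h post-treatment. Cells trypsinized, washed in cold PBS/2 mM EDTA, fixed in 50% ethanol, RNase A treated, stained with propidium iodide (50 μg/mL final). DNA content by FACScan flow cytometry.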
On the technique in general: Flow cytometry measures light scatter and fluorescence of single cells or particles in a stream.

Assay [6] concerns HL-60. In words: Effect on G2/M arrest in human HL60 cells at 100 nM after 24 hrs. The class given is functional, cell-based. In short, it runs like this:
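HL-60 cells kept in RPMI 1640 with 10% FBS, 2 mM L-glutamine, 10 mM HEPES. Exposed continuously for 24 h at 100 nM or vehicle. Cells centrifuged, washed in cold PBS/2 mM EDTA, fixed in 50% ethanol, RNase A treated, stained with propidium iodide (50 μg/mL final). Cell cycle distribution read by flow cytometry.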

The species named for assay [7] is Homo sapiens. In words: Inhibition of topoisomerase 2 at 500 nM by decatenation assay. In short, it runs like this: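 Kinetoplast DNA decatenation: 143 ng catenated kDNA with one unit human recombinant topoisomerase II, ± drug at 500 nM. Buffer: 120 mM KCl, 50 mM Tris-HCl, 10 mM MgCl2, 0.5 mM DTT, 0.5 mM ATP, 30 μg/mL BSA. Incubated 30 min at 37 °C. Stopped with sarkosyl/glycerol loading dye, then resolved by agarose gel electrophoresis.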

Assay [8] deals with HL-60. Description: Induction of apoptosis in HL60 cells assessed as annexin V positive cells. It is filed as functional, Homo sapiens. In short, it runs like this:
(§2)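 HL-60 and HL-60/MX2 cells in RPMI 1640/10% FBS were treated with 100 nM drug or vehicle for 24 h. Cells were washed in cold PBS and stained with annexin V-fluorescein plus propidium iodide in binding buffer (140 mM NaCl, 10 mM HEPES pH 7.4, 2.5 mM CaCl2). The percent annexin V-positive cells was read by flow cytometry.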

In assay [9] the test system is HL60/MX2. Description: Induction of apoptosis in topoisomerase 2 deficient HL60/MX2 cells assessed as annexin V positive cells. It is filed as functional, Homo sapiens. In short, it runs like this: as §2
In the next assay the test system is BXPC-3. Description: Growth inhibition of human BxPc3 cells after 3 hrs by MTT assay. To be noted: BXPC-3, 3 h. It is filed as functional, cell-based. The essentials:
as §1

The test system of assay [10] is HCT-116. Description: Induction of apoptosis in human HCT116 cells at 400 nM for 3 hrs relative to control cells by annexin V staining assay. The class given is functional, cell-based. The essentials:
(§3)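 HCT-116 cells in McCoy's medium/10% FBS were exposed to drug at a series of concentrations, or to vehicle, for 3 h. At 48 h post-treatment they were trypsinized and washed in cold PBS. They were then stained with annexin V-fluorescein and propidium iodide in HEPES pH 7.4/CaCl2 binding buffer, and the percent apoptotic cells was measured by flow cytometry.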

In assay [11] the test system is HCT-116. In words: Induction of apoptosis in human HCT116 cells at 50 nM for 3 hrs by annexin V staining assay. The class given is functional. The essentials: as §3
Assay [12] has as its system HL60/MX2. In words: Effect on G2/M arrest in topoisomerase 2 deficient human HL60/MX2 cells at 100 nM after 24 hrs. The class given is functional, cell-based. The essentials:
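HL-60/MX2 cells in RPMI 1640/10% FBS were treated with 100 nM drug or vehicle for 24 h, then centrifuged and washed in cold PBS. They were fixed in 50% ethanol, treated with RNase A and stained with propidium iodide (50 μg/mL final). Cell cycle distribution was read by flow cytometry.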

For assay [13], the species on record is Homo sapiens. Description: Inhibition of topoisomerase 2 at 50 nM by decatenation assay. In short, it runs like this:
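Human recombinant topoisomerase II (one unit) was incubated with 143 ng catenated kinetoplast DNA, with or without drug, for 30 min at 37 °C. The buffer held 120 mM KCl, 50 mM Tris-HCl, 10 mM MgCl2, 0.5 mM DTT, 0.5 mM ATP and 30 μg/mL BSA. Reactions were stopped with sarkosyl/glycerol dye, and decatenation was resolved by agarose gel electrophoresis.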

Assay [14] relates to HCT-116. In words: Induction of apoptosis in human HCT116 cells at 200 nM for 3 hrs by annexin V staining assay. It is filed as functional. In short, it runs like this: as §3

Broadly, the IC50 is the concentration needed to halve the response being measured. A high value points to weaker potency in that assay.

`COc1cccc2c1C(=O)c1c(O)c3c(c(O)c1C2=O)C[C@@](O)(C(=O)CO)C[C@@H]3O[C@H]1C[C@H](N)[C@H](O)[C@H](C)O1` [DOXORUBICIN]: the IC50 was greater than 1000 nM with SHP77; 200 nM with A-375; 316 nM in the assay with PC-3; 158 nM in the assay on MDA-MB-435; 316 nM in the assay with MIA PaCa-2; 58.9 nM in [1]. The IC50 in the assay with HCT-116 [2] was 70.8 nM; with NCI-H460, 6.03 nM; with SF-268, 91.2 nM; in the assay with UACC-257, 209 nM; in assay [3], 110 nM; in the assay with RXF 393 it was 178 nM. For the same molecule, the IC50 was 110 nM in the assay with DU-145 and 13200 nM in assay [4]. The outcome with HCT-116 [5] and in the assay filed under Homo sapiens [7] was Active. For the same molecule, the outcome in the assay with HL-60 [6] was inactive. Besides, the figures for the Activity with HL-60 [8] and with HL60/MX2 [9] were 29% and 5%, respectively.

On to `COc1cccc2c1C(=O)c1c(O)c3c(c(O)c1C2=O)C[C@@](O)(C(=O)CO)C[C@@H]3O[C@H]1C[C@@H]2NCO[C@@H]2[C@H](C)O1` [DOXAZOLIDINE], for which the half-inhibitory concentration (IC50) is 2 nM with SHP77; 1 nM in the assay on A-375; 10 nM in the assay with PC-3; 10 nM with MDA-MB-435; 3.16 nM in the assay on MIA PaCa-2; 10 nM with BXPC-3. For the same molecule, the concentration for half-maximal inhibition (IC50) in [1] was 0.331 nM; in the assay with SF-268, 2.63 nM; with UACC-257, less than 1.51 nM; in assay [3], less than 1.38 nM; in the assay on RXF 393, less than 0.977 nM; in the assay with DU-145, 3.16 nM. In addition, the IC50 in assay [4] is less than 18.6 nM. Also, the Activity result in the assay with HCT-116 [10] is “Dose-dependent effect”; in the assay on HCT-116 [11], 20%; in the assay on HCT-116 [14], 60%; with HL-60 [8], 77%; in the assay on HL60/MX2 [9], 75%. Besides, the result in the assay on HL60/MX2 [12] and in the assay listed under Homo sapiens [13] was Active.
